Compound activity: PubChem BioAssay, The Scripps Research Institute Molecular Screening Center
DAGLB inhibitor – DAGLB lipase inhibitors, primary screen, biochemical, fluorescence, HTS; Diacylglycerol lipase-beta (Homo sapiens), Q8NCG7; HEK293T DAGLB membrane lysate, EnzChek fluorogenic substrate; inhibition, % at 5.17 µM; 340,000 compounds, 0.059% hits; in the data active = inhibition above about 34%
Target sequence (Q8NCG7 whole entry, looked up): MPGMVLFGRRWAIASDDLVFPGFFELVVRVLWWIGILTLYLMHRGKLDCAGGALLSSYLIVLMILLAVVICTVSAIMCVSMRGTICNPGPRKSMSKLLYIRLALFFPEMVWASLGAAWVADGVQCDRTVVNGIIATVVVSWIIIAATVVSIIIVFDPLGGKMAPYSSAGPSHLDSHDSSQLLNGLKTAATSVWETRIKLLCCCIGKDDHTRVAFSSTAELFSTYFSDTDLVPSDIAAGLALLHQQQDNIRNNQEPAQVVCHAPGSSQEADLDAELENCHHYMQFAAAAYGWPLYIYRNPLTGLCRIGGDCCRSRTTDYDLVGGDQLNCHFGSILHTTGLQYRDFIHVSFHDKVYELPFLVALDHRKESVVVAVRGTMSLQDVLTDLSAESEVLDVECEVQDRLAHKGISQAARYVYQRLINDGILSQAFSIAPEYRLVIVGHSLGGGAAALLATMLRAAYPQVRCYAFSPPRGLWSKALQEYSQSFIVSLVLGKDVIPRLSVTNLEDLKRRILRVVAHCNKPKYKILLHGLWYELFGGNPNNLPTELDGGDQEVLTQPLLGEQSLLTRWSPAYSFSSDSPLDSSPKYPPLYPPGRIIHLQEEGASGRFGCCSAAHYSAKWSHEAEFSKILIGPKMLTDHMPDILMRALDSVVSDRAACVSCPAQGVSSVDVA
TCR-CD3 inh – inhibitors of human TCR-CD3 interaction, primary screen, biochemical, fluorescence, TAMRA-labeled TCR probe; inhibition, % at 9.4 µM; 360,000 compounds, 0.37% hits; T-cell receptor (TCR);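 also: recombinant mutant TCR 2C K166C tagged with TAMRA read by polarization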
HTRA1 inh – HTRA1 serine protease inhibitors, primary screen, biochemical, fluorescence polarization, HTS; recombinant HTRA1, FP-rhodamine activity-based probe; inhibition, % at 5.96 µM; 340,000 compounds, 0.5% hits; in the data active = inhibition above about 36%
mABHD4 FP – ABHD4 inhibitors, primary screen, biochemical, fluorescence polarization, mouse | 370,000 compounds, 0.54% hits | AID 720543, 2013 | (Lyso)-N-acylphosphatidylethanolamine lipase (Mus musculus), Q8VD66 | inhibition, % at 8.92 µM | purified mABHD4, FP-Rh probe fluorescence polarization;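 active = inhibition exceeding the mean over every tested compound plus 3 SD, cut at about 30% in these data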
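Test system: mABHD4 protein; Read-out basis: % inhibition; Incubation: 45 min + 60 min at 25 °C; Repeats: single replicate; Technique: fluorescence polarization with parallel and perpendicular emission, 525/598 nm; Compound: 8.92 µM, single dose; Benchmarks: full inhibition S159A mutant plus DMSO, zero as sample-well median.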
SIAE inh – human SIAE inhibitors, primary screen, biochemical, fluorescence polarization, FP-Rh probe, 1536-well HTS. 370,000 compounds, 0.69% hits. AID 1053197, 2014. SIAE FP-Rh probe binding. inhibition, % at 9.66 µM;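 active = inhibition above a cutoff: mean of compounds within the control limits plus 3 SD of those, cut at about 17% in these data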
BSA probe FL – compounds interfering with TAMRA-BSA probe, counter-screen for TCR-CD3 interaction inhibitor project, biochemical, fluorescence, TAMRA-labeled BSA; AID 652035, 2013; TAMRA-labeled BSA probe fluorescence counterscreen; 1,200 compounds, 10% hits; inhibition, % at 9.4 µM; shares compounds with TCR-CD3 inh; in the data active = inhibition above about 23%
TCR-CD3 conf – TCR-CD3 interaction inhibitors, retest, confirmation, biochemical, fluorescence, TAMRA-labeled TCR probe; shares compounds with TCR-CD3 inh; TAMRA-labeled TCR probe fluorescence binding assay; inhibition, % at 9.4 µM; 1,200 compounds, 48% hits
ABHD4 confirm – ABHD4 inhibitors, retest, confirmation, biochemical, fluorescence polarization, mouse. shares compounds with mABHD4 FP. purified mABHD4, FP-Rh probe fluorescence polarization. inhibition, % at 8.92 µM. 1,800 compounds, 55% hits;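 active = mean inhibition across replicates above the hit cutoff set in the primary screen, cut at about 30% in these data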
Each line names hits and unclear results; the compound was inactive in the other large screens (follow-up assays come after a bar, where shown); ! = a repeat was not active. The list is not random: actives were taken first. Their share in the collection is about 1.5%. Rule as the data show it, unless noted: active = inhibition above about 19%; inactive = the rest.

CCCC(=O)Nc1ccc2oc(-c3cncc(Br)c3)nc2c1	none
CCc1cc2c(nc1CC)CCCN2CCOC	none (no result: DAGLB inhibitor, HTRA1 inh)
CC(=O)Nc1ccc(S(=O)(=O)NCc2ccc3c(c2)cc(C)n3C)cc1	TCR-CD3 inh 54, mABHD4 FP 46 | BSA probe FL inactive | TCR-CD3 conf inactive | ABHD4 confirm inactive
C/C(=N\NC(=O)c1ccccc1O)C1C(=O)c2ccccc2C1=O	TCR-CD3 inh 33, mABHD4 FP 46 | BSA probe FL inactive | TCR-CD3 conf 42 | ABHD4 confirm 64
CC(=O)OCCNc1cc(N2CCN(C)CC2)c2noc3c2c1C(=O)c1ccccc1-3	TCR-CD3 inh 24, mABHD4 FP 32 | BSA probe FL inactive | TCR-CD3 conf inactive | ABHD4 confirm inactive
Oc1cccc(CN2CCOCC2)c1O	TCR-CD3 inh 27, mABHD4 FP 42 | BSA probe FL inactive | TCR-CD3 conf inactive | ABHD4 confirm inactive
O=C1NC(=S)NC1=Cc1ccco1	TCR-CD3 inh 24, mABHD4 FP 33 | BSA probe FL inactive | TCR-CD3 conf 21 | ABHD4 confirm inactive
CC(C)C[C@@H]1COc2cc(F)ccc2S(=O)(=O)N1C	none (no result: DAGLB inhibitor, TCR-CD3 inh, HTRA1 inh)
COc1cc(OC)c2cc(C(=O)N/N=C/c3cccc(OC)c3O)[nH]c2c1	TCR-CD3 inh 24, mABHD4 FP 32 | BSA probe FL inactive | TCR-CD3 conf inactive | ABHD4 confirm 58
COc1cc2ccccc2nn1	none
CC1(C)CC(=O)C(C=Nc2ccc(N)cc2)=C(O)C1	TCR-CD3 inh 23, mABHD4 FP 35 | BSA probe FL inactive | TCR-CD3 conf inactive | ABHD4 confirm inactive
O=C(N/N=C\c1ccc(Cl)s1)c1ccc(Cn2cccn2)o1	none
NC1=NC(=O)/C(=C\c2ccco2)S1	TCR-CD3 inh 23, mABHD4 FP 31 | BSA probe FL inactive | TCR-CD3 conf inactive | ABHD4 confirm inactive
Cc1ccc(NC(=O)CCC(=O)NNC(=S)Nc2ccccc2)c(C)c1	none
COc1ccc2c(n1)Sc1nc3ccccc3nc1N2	TCR-CD3 inh 48, mABHD4 FP 32 | BSA probe FL inactive | TCR-CD3 conf inactive | ABHD4 confirm inactive
O=c1cc(Br)c(O)c(Br)cc1Br	TCR-CD3 inh 21, mABHD4 FP 31 | BSA probe FL inactive | TCR-CD3 conf inactive | ABHD4 confirm inactive
O=C1c2ccc3c4c(ccc(c24)C(=O)N1CCCCO)C(=O)N(CCCCO)C3=O	TCR-CD3 inh 34, mABHD4 FP 38 | BSA probe FL 40 | TCR-CD3 conf 25 | ABHD4 confirm inactive
Nc1ncnc2oc(-c3ccco3)c(-c3ccco3)c12	TCR-CD3 inh 58, mABHD4 FP 34, SIAE inh 36 | BSA probe FL inactive | TCR-CD3 conf 27 | ABHD4 confirm inactive
O=C1C=CC(=O)N1c1ccc2c(c1)C(NC(=O)C(F)(F)F)c1ccccc1-2 (configuration not stated)	none
C[C@@H]1CN([C@H](C)CO)C(=O)CCCn2cc(nn2)CO[C@H]1CN(C)C(=O)Oc1ccccc1	none (no result: DAGLB inhibitor, HTRA1 inh)
O=C1CCCC2=C1Sc1ccc(Cl)cc1N2	none
Cc1cc(Cl)ccc1NC(=O)COC(=O)c1cc([N+](=O)[O-])ccc1N1CCOCC1	none
NC1=NC[C@H](Cc2ccc(O)cc2)N1CCc1cccc(F)c1	TCR-CD3 inh 33 | BSA probe FL inactive | TCR-CD3 conf inactive
Oc1ccc(/C=N/n2c(COc3ccccc3)n[nH]c2=S)cc1O	TCR-CD3 inh 32, mABHD4 FP 36 | BSA probe FL inactive | TCR-CD3 conf 22 | ABHD4 confirm inactive
O=S(=O)(c1ccc2nc(-c3ccccc3)[nH]c2c1)N1CCN(c2cccc(Cl)c2)CC1	TCR-CD3 inh 68 | BSA probe FL 27 | TCR-CD3 conf 45
Cc1nc(S/C(=C\c2ccc(-c3ccc(C(=O)O)c(Cl)c3)o2)C(=O)O)n[nH]1	TCR-CD3 inh 65, mABHD4 FP 39 | BSA probe FL inactive | TCR-CD3 conf 67 | ABHD4 confirm 54
CCOc1ccccc1NC(=O)CN1CCc2ccccc2C1	none
COC(=O)C1C(O)=C(C=Nc2ccc(N)cc2)C(=O)CC1(C)C (configuration not stated)	TCR-CD3 inh 26, mABHD4 FP 38 | BSA probe FL inactive | TCR-CD3 conf inactive | ABHD4 confirm inactive
CCn1cc(C(=O)N2CCN(c3ccc(F)cc3)CC2)c(=O)c2ccc(C)nc21	none (no result: DAGLB inhibitor, TCR-CD3 inh, HTRA1 inh)
CC(C)Oc1cccc(-c2n[nH]c(=S)n2N=Cc2ccc(O)cc2O)c1	none (no result: DAGLB inhibitor, TCR-CD3 inh, HTRA1 inh)
Cc1cc(C)c(-c2csc(NC(=O)C3=COCCO3)n2)c(C)c1	none
C[c-]1[c-](C)[c-](C)[c-](C)[c-]1C.[Fe].c1cc2nccc(N3CCCC3)[c-]2c1 (configuration not stated)	TCR-CD3 inh 49, mABHD4 FP 33! | BSA probe FL inactive | TCR-CD3 conf 19! | ABHD4 confirm 30
O=C1NC(Cc2ccccc2)c2nc3ccc(F)cc3c(=O)n2-c2cc3ccccc3cc21 (configuration not stated)	none
O=C(O)c1ccccc1C1=Nc2ccc(O)cc2Oc2cc(O)ccc21	TCR-CD3 inh 34, mABHD4 FP 30 | BSA probe FL 57 | TCR-CD3 conf 47 | ABHD4 confirm 61
CCN1CCN(C(=O)C2CCN(S(=O)(=O)c3ccc(Br)cc3)CC2)CC1	TCR-CD3 inh 19 | BSA probe FL inactive | TCR-CD3 conf inactive
COc1cc(/C=C/C(=O)O)cc(S(=O)(=O)N2CCCc3ccccc32)c1OC	none
CCn1c(SCC(=O)NN=Cc2cc(OC)ccc2OC)nnc1-c1ccc(OC)cc1	none (no result: DAGLB inhibitor, TCR-CD3 inh, HTRA1 inh)
COCCCNC(=O)/C=C/c1ccc(Cl)cc1Cl	none
Cc1cc(C(=O)N/N=C/c2cc(Cl)cc([N+](=O)[O-])c2O)c2ccccc2n1	TCR-CD3 inh 36, mABHD4 FP 32 | BSA probe FL inactive | TCR-CD3 conf 39 | ABHD4 confirm 37
O=C(Nc1nc(-c2ccco2)c(-c2ccco2)s1)c1cnccn1	TCR-CD3 inh 38 (no result: DAGLB inhibitor, HTRA1 inh) | BSA probe FL inactive | TCR-CD3 conf inactive
COc1cccc(CNC(=O)[C@H]2CCCN2C(=O)[C@H]2CCCN2C(=O)OC(C)(C)C)c1	none (no result: DAGLB inhibitor, HTRA1 inh)
